Laboratory results as given in ChEMBL document CHEMBL3865814, “Chemical Constituents Isolated from the Root Bark of Cudrania tricuspidata and Their Potential Neuroprotective Effects” (J Nat Prod, 2016).

Experiments:
Assay type in all cases: functional, cell-based
[1] = Neuroprotective activity in human SH-SY5Y cells assessed as reduction in oxygen glucose deprivation-induced cell death incubated for 16 hrs under hypoxic condition followed by incubation for 24 hrs under normoxic condition by MTT assay
Method in brief: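 After 24 h plating (2 × 10^4/well, DMEM with 10% FBS and glucose), medium was switched to serum- and glucose-free RPMI and samples or vehicle added. Cells were held 16 h under 95% N2/5% CO2, then reoxygenated 24 h in RPMI with 10% FBS and glucose at 37 °C. Viability was by MTT at A540. EC50 is half-maximal protection, mean of triplicates.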

[2] = Neuroprotective activity in human SH-SY5Y cells assessed as reduction in 1-methyl-4-phenylpyridinium ion-induced cell death after 48 hrs by MTT assay
Method in brief: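 SH-SY5Y cells in DMEM with 10% heat-inactivated FBS and 1% penicillin/streptomycin were seeded at 2 × 10^4 cells/well for 24 h, then exposed to 2 mM MPP+ for 48 h. MTT (0.5 mg/mL in PBS) was added for 4 h at 37 °C, formazan dissolved in DMSO and absorbance read at 540 nm. EC50 is the concentration giving half-maximal protection, mean of triplicates.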

[3] = Neuroprotective activity in human SH-SY5Y cells assessed as reduction in 6-OHDA-induced cell death measured after 24 hrs by MTT assay
Method in brief: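 Cells were seeded at 2 × 10^4 per well and grown 24 h in DMEM with 10% heat-inactivated FBS at 37 °C under 5% CO2. They were then co-treated with graded sample concentrations and 100 μM 6-OHDA for 24 h. Viability was by MTT (0.5 mg/mL, 4 h, 37 °C), DMSO solubilization and A540. EC50 is half-maximal protection, mean of triplicate determinations.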

Row | SMILES | EC50 [1] [µM] | EC50 [2] [µM] | EC50 [3] [µM]
1 | NCCC(=O)N[C@@H](Cc1c[nH]cn1)C(=O)O [CARNOSINE] | 3 | – | –
2 | C=CC(C)(C)c1c(OC)cc(O)c2c(=O)c3c(CC=C(C)C)c(O)c(O)cc3oc12 [CUDRAXANTHONE D] | 4.8 | > 50 | –
3 | CCCCCCCC/C=C\CCCCCCCC(=O)O [OLEIC ACID] | – | – | 9.5
4 | C=CC(C)(C)c1c(OC)cc(O)c2c(=O)c3c(CC(O)C(=C)C)c(O)c(O)cc3oc12 (stereo not given) | 2.9 | > 50 | –
5 | CC1(C)C=Cc2cc3ccc(=O)oc3cc2O1 [XANTHYLETIN] | – | – | 8
6 | COc1c(C(C)=O)ccc2c1C=CC(C)(C)O2 | 22.3 | > 50 | –
7 | CC(C)=CCc1c(O)c(O)cc2oc3c4c(cc(O)c3c(=O)c12)OC(C)C4(C)C (stereo not given) [CUDRATRICUSXANTHONE J] | > 50 | 8.1 | –
8 | CC1(C)C=Cc2c(c(O)cc3oc4c5c(cc(O)c4c(=O)c23)OC(CO)C5(C)C)O1 (stereo not given) | 8.9 | > 50 | –
9 | CC(C)=CC1Oc2cc(O)ccc2-c2oc3cc4c(c(O)c3c(=O)c21)C=CC(C)(C)O4 (stereo not given) [CUDRAFLAVONE A] | 13.5 | > 50 | 15.5
10 | CC1Oc2cc3oc4c5c(c(O)cc4c(=O)c3c(O)c2C1(C)C)OC(C(C)(C)O)C5 (stereo not given) | 6 | > 50 | –
11 | CC1(C)CCc2cc(C3CC(=O)c4c(O)cc5c(c4O3)CCC(C)(C)O5)c(O)cc2O1 (stereo not given) | – | – | 9.1
12 | CC(C)=CCc1cc2ccc(=O)oc2cc1O [DEMETHYLSUBEROSIN] | 8.6 | 0.2 | –
13 | COC(=O)c1ccc(O)cc1O [METHYL 2,4-DIHYDROXYBENZOATE] | 35.5 | > 50 | –
14 | CC1(C)C=Cc2c(c(O)cc3c(=O)c4c(O)c5c(cc4oc23)OC(CO)C5(C)C)O1 (stereo not given) | 11.2 | > 50 | –
15 | C=C(C)C(=O)Cc1c(OC)c(O)cc2oc3c4c(cc(O)c3c(=O)c12)OC(CO)C4(C)C (stereo not given) | 13.2 | > 50 | –
16 | CC1(C)CC[C@]2(C)CC[C@]3(C)[C@H]4CC=C5[C@@H](CC[C@H](O)C5(C)C)[C@]4(C)CC[C@@]3(C)[C@@H]2C1 [GLUTINOL] | – | – | 12.9
17 | O=c1ccoc2cc(O)cc(O)c12 | – | – | 1.9

Row | SMILES | EC50 [1] [µM] | EC50 [2] [µM] | EC50 [3] [µM]
18 | C=C1CC[C@H](O)C(C)(C)[C@@H]1CC/C(C)=C/CC/C=C(\C)CC/C=C(\C)CCC=C(C)C | 6.5 | > 50 | 7.2
19 | COc1cc(/C=C/C(=O)CC(=O)/C=C/c2ccc(O)c(OC)c2)ccc1O [CURCUMIN] | – | – | 6.2
20 | O=Cc1ccc(O)cc1 [4-HYDROXYBENZALDEHYDE] | – | – | 30.2
21 | C=CC(C)(C)c1c(O)cc(O)c2c(=O)c3c4c(c(O)cc3oc12)OC(C)(C)C=C4 | 33.3 | > 50 | –
22 | CC1Oc2cc3oc4c5c(c(O)cc4c(=O)c3c(O)c2C1(C)C)OC(C)(C)C(O)C5 (stereo not given) | 23.6 | > 50 | –
23 | CC(C)=CCc1c(O)c(O)cc2c(=O)c3c4c(c(O)cc3oc12)C(C)(C)C(C)O4 (stereo not given) | 34.9 | > 50 | –
24 | CC1Oc2cc(O)c3c(=O)c4c5c(c(O)cc4oc3c2C1(C)C)OC(C)(C)C=C5 (stereo not given) | 3.5 | > 50 | –
25 | CC(C)=CCc1c2c(c(O)c3c(=O)c4ccc(O)c(O)c4oc13)C(C)(C)C(C)O2 (stereo not given) | 17.2 | > 50 | –
26 | C[C@H]1[C@H](C)CC[C@]2(C)CC[C@]3(C)C(=CC[C@@H]4[C@@]5(C)CC[C@H](O)C(C)(C)[C@@H]5CC[C@]43C)[C@H]12 | 13.3 | > 50 | –
27 | C=CC(C)(C)c1c(O)cc(O)c2c(=O)c3c4c(c(O)cc3oc12)O[C@@H](C(C)(C)O)C4 | 12.2 | > 50 | –
28 | CC(C)=CCOc1c2ccoc2cc2oc(=O)ccc12 [ISOIMPERATORIN] | 3.5 | > 50 | 9.2
29 | C=C(C)[C@@H]1CC[C@]2(C(=O)O)CC[C@]3(C)[C@H](CC[C@@H]4[C@@]5(C)CC[C@H](O)C(C)(C)[C@@H]5CC[C@]43C)[C@@H]12 [BETULINIC ACID] | – | 4.3 | –
30 | CC(C)=CCOc1c2occc2cc2ccc(=O)oc12 [PENTOSALEN] | 8.4 | > 50 | –
31 | C=C(C)C(O)Cc1c(OC)c(O)cc2oc3c4c(cc(O)c3c(=O)c12)OC(CO)C4(C)C (stereo not given) | 28.5 | > 50 | –
32 | C=CC(C)(C)c1c(OC)cc(O)c2c(=O)c3c(cc(O)c4oc(C(C)(C)O)cc43)oc12 | > 50 | 10.3 | –
33 | COCc1ccc(O)cc1 | 7.9 | > 50 | –
